# Source: article PMC6660019 (ACS catalysis, 2019)
# Read-outs that look alike come from different tables or passages of the source.
# Key:
# LmbB2 [1] = molecular target: T1, LmbB2 (Streptomyces lincolnensis, UniProt Q54355); experiment: EPR analysis of the ferrous LmbB2-nitrosyl; details: 20 mM ligand; for EPR spectroscopic change compared with E-NO· alone: negative controls; for gave (average g value) of E-NO· complex after addition of ligand: 50 K, E-NO· alone gave = 2.030
# How it was run: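 His6-tagged LmbB2 expressed in E. coli BL21(DE3) with δ-aminolevulinic acid and ferrous ammonium sulfate, then Ni-affinity purified. 200 µM argon-saturated enzyme reduced anaerobically with 1 mM sodium dithionite, then exposed to excess NO from diethylamine NONOate in a sealed O2-free vial. Phenolic ligands added at 20 mM final. Samples frozen in liquid nitrogen. X-band EPR at 9.4 GHz, 100 kHz modulation, 50 K, 0.05 mW.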
# LmbB2 [2] = molecular target: T1, LmbB2; experiment: Oxygen production; format: biochemical; details: substrate concentration exceeding 200 µM, 1 mM H2O2
# LmbB2 [3] = molecular target: T1, LmbB2; experiment: Isothermal titration calorimetry; format: binding
# LmbB2 [4] = molecular target: T1, LmbB2; format: biochemical
# LmbB2 [5] = molecular target: T1, LmbB2; experiment: LmbB2 catalytic reaction with H2O2, product analysis by HPLC; format: biochemical; details: after normalizing for the percentage of substrate conversion
# [6] = ^18O-enriched H2O2 (≥ 90% ^18O), normal water
# [7] = ^18O-enriched water (88% ^18O), normal H2O2
# [8] = ^18O-enriched water (88% ^18O), normal H2O2, listed as Tyrosine
# [9] = ITC, 100 mM KPi, 50 mM NaCl, pH 8, 20 °C
# [10] = ^18O-enriched H2O2 (≥ 90% ^18O), normal water, listed as 3-Fluoro-L-tyrosiTane
# [11] = ^18O-enriched water (88% ^18O), normal H2O2, listed as 3-Fluoro-L-tyrosiTane
smiles,measurement,setting,value
CC(C)(C)OC(=O)N[C@@H](Cc1ccc(O)cc1)C(=O)O [N-boc-L-tyrosine],EPR spectroscopic change compared with E-NO· alone,LmbB2 [1],no significant EPR spectroscopic change
"N[C@@H](Cc1ccc(O)cc1)C(=O)O [compound 1, L-tyrosine]",rate of oxygen formation,LmbB2 [2],zero
same,gave (average g value) of E-NO· complex after addition of ligand,LmbB2 [1],2.027
same,Kd,LmbB2 [3],1.35 ± 0.03 µM
same,Hydroxylation product ^16O/^16O,LmbB2 [4]; [6],7.2 ± 0.3%
same,Hydroxylation product ^16O/^18O,LmbB2 [4]; [6],over 90%
same,Hydroxylation product ^16O/^18O,"LmbB2 [4]; ^18O-enriched H2O2 (≥ 90% ^18O), normal water, listed as Tyrosine",92.8 ± 0.3%
same,Hydroxylation product ^16O/^16O,LmbB2 [4]; [7],87.7%
same,Hydroxylation product ^16O/^18O,LmbB2 [4]; [7],11.2%
same,Hydroxylation product ^18O/^18O,LmbB2 [4]; [7],1.0 ± 0.1%
same,Hydroxylation product ^16O/^16O,LmbB2 [4]; [8],87.7 ± 0.9%
same,Hydroxylation product ^16O/^18O,LmbB2 [4]; [8],11.2 ± 0.8%
"N[C@@H](Cc1ccccc1)C(=O)O [compound 2, L-phenylalanine]",gave (average g value) of E-NO· complex after addition of ligand,LmbB2 [1],2.027
same,Kd,LmbB2 [3],318 ± 8 µM
"COc1ccc(C[C@H](N)C(=O)O)cc1 [compound 3, O-methyl-L-tyrosine]",gave (average g value) of E-NO· complex after addition of ligand,LmbB2 [1],2.026
same,Kd,LmbB2 [3]; [9],1290 ± 140 µM
"N[C@@H](Cc1ccc(O)c([N+](=O)[O-])c1)C(=O)O [compound 4, 3-nitro-L-tyrosine]",KD,LmbB2 [3]; [9],no detectable thermal change
"N[C@@H](Cc1ccc(O)c(F)c1)C(=O)O [compound 5, 3-fluoro-L-tyrosine]",rate of oxygen formation,LmbB2 [2],~10 min⁻¹
same,Kd,LmbB2 [3],22.2 ± 1.1 µM
same,binding affinity weaker than the native substrate,LmbB2 [3]; KD of analog versus L-tyrosine (1),around 16 fold
same,Dehalogenation and Hydroxylation product (1a) ^16O/^16O,LmbB2 [4]; [6],30.3 ± 1.0%
same,Dehalogenation and Hydroxylation product (1a) ^16O/^18O,LmbB2 [4]; [6],69.7%
same,Hydroxylation product ^16O/^16O,LmbB2 [4]; [6],15.5 ± 0.2%
same,Hydroxylation product ^16O/^18O,LmbB2 [4]; [6],84.5%
same,Dehalogenation and Hydroxylation product (1a) ^16O/^18O,LmbB2 [4]; [10],69.7 ± 1.0%
same,Hydroxylation product ^16O/^18O,LmbB2 [4]; [10],84.5 ± 0.2%
same,Dehalogenation and Hydroxylation product (1a) ^16O/^16O,LmbB2 [4]; [7],36.2%
same,Dehalogenation and Hydroxylation product (1a) ^16O/^18O,LmbB2 [4]; [7],51.5%
same,Dehalogenation and Hydroxylation product (1a) ^18O/^18O,LmbB2 [4]; [7],12.3%
same,Hydroxylation product ^16O/^16O,LmbB2 [4]; [7],57.3%
same,Hydroxylation product ^16O/^18O,LmbB2 [4]; [7],35.8%
same,Hydroxylation product ^18O/^18O,LmbB2 [4]; [7],6.9%
same,Dehalogenation and Hydroxylation product (1a) ^16O/^16O,LmbB2 [4]; [11],36.2 ± 0.9%
same,Dehalogenation and Hydroxylation product (1a) ^16O/^18O,LmbB2 [4]; [11],51.5 ± 0.7%
same,Dehalogenation and Hydroxylation product (1a) ^18O/^18O,LmbB2 [4]; [11],12.3 ± 1.2%
same,Hydroxylation product ^16O/^16O,LmbB2 [4]; [11],57.3 ± 1.6%
same,Hydroxylation product ^16O/^18O,LmbB2 [4]; [11],35.8 ± 1.6%
same,Hydroxylation product ^18O/^18O,LmbB2 [4]; [11],6.9 ± 0.7%
same,"ratio of 1a formation among substrates 5, 6 and 7",LmbB2 [5],4.5
"N[C@@H](Cc1ccc(O)c(Cl)c1)C(=O)O [compound 6, 3-chloro-L-tyrosine]",Kd,LmbB2 [3],346 ± 2 µM
same,"ratio of 1a formation among substrates 5, 6 and 7",LmbB2 [5],1.3
"N[C@@H](Cc1ccc(O)c(I)c1)C(=O)O [compound 7, 3-iodo-L-tyrosine]",Kd,LmbB2 [3],7820 ± 180 µM
same,"ratio of 1a formation among substrates 5, 6 and 7",LmbB2 [5],1
Cc1ccc(O)cc1 [p-cresol],EPR spectroscopic change compared with E-NO· alone,LmbB2 [1],no significant EPR spectroscopic change
